One experiment addresses D(2) dopamine receptor (Bos taurus, UniProt P20288). Description: Displacement of [3H]spiroperidol from homogenized bovine pituitary Dopamine receptor D2. In general terms: Loss of bound radioactivity is the signal in a displacement assay; it reports binding, not function.
The species entered for a further experiment is Oryctolagus cuniculus. Description: Ability to relax the electrically stimulated rabbit ear artery was determined. The class given is functional. The method, boiled down: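 Isolated, perfused rabbit ear artery under electrical stimulation; inhibition of the neurogenic response taken as the D-2 agonist read-out. Concentration–response curves were also run in the presence of (S)-sulpiride at several nM concentrations. Points are mean ± SEM of at least four experiments.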

For experiment [1], the target named is T1, D(1A) dopamine receptor (Rattus norvegicus, UniProt P18901). Description: Dopamine receptor D1 agonist efficacy was measured with stimulation of dopamine-sensitive rat adenylate cyclase in caudate membranes; NS means not significant. It is filed as functional, cell membranes, Membrane.
Experiment [2] concerns the target T1, D(1A) dopamine receptor. Description: Dopamine D1 agonist efficacy was measured with stimulation of dopamine-sensitive rat adenylate cyclase in caudate membranes. It is filed as functional, cell membranes, Membrane.
Experiment [3] concerns the target T1, D(1A) dopamine receptor. Description: Dopamine receptor D1 agonist efficacy was measured with stimulation of dopamine-sensitive rat adenylate cyclase in caudate membranes. Partial agonist, maximum effect 59% of dopamine maximum effect. It is filed as functional, cell membranes, Membrane.
Experiment [4] has as its target D(1A) dopamine receptor (Rattus norvegicus) (UniProt P18901). As to conditions: Striatum; call rule not given here.
Experiment [5] addresses T1, D(1A) dopamine receptor. Description: Dopamine receptor D1 agonist efficacy was measured with stimulation of dopamine-sensitive rat adenylate cyclase in caudate membranes. Partial agonist, maximum effect 60% of dopamine maximum effect. It is filed as functional, cell membranes, Membrane.
The target in experiment [6] is D(1A) dopamine receptor (Rattus norvegicus) (UniProt P18901). As to conditions: Striatum. This is another data set of the same source.
For experiment [7], the target named is T1, D(1A) dopamine receptor. In words: Dopamine receptor D1 agonist efficacy was measured with stimulation of dopamine-sensitive rat adenylate cyclase in caudate membranes. It is filed as functional, cell membranes, Membrane.

T1 sequence (P18901 whole entry): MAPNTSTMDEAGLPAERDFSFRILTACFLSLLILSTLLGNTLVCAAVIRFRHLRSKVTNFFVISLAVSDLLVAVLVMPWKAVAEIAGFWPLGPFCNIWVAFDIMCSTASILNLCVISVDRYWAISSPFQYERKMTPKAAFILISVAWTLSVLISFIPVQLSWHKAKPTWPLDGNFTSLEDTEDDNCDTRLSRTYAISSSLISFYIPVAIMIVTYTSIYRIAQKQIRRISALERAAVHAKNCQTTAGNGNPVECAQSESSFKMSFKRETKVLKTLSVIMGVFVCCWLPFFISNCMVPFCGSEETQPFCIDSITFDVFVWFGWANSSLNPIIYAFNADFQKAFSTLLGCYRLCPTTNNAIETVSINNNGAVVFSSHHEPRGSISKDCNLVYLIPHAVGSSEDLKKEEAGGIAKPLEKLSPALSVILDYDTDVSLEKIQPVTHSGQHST
Sequence of D(1A) dopamine receptor (Rattus norvegicus) (P18901 whole entry): as above
Sequence of D(2) dopamine receptor (P20288 whole entry, the tested form may be a part): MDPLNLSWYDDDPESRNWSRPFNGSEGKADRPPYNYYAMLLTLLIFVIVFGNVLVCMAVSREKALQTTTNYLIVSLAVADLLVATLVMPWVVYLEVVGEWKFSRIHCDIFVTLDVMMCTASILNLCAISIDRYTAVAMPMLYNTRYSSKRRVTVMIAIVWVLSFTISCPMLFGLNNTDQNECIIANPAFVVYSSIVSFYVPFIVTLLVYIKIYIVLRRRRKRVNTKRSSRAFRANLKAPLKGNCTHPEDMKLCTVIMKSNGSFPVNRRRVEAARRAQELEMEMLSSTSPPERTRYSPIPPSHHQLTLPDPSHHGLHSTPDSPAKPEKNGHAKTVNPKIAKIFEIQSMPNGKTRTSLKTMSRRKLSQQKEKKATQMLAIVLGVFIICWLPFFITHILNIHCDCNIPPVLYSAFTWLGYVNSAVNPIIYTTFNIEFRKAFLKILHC

Compound `CCCN(CCC)CCc1ccc(O)c2[nH]c(O)nc12` returned an IC50 on D(2) dopamine receptor of 1000 nM. Further, in the experiment listed under Oryctolagus cuniculus, the concentration for a half-maximal effect (EC50) was found to be 9 nM.
Regarding `CCCN(CCC)CCc1ccc(O)c2nc(O)oc12`, the IC50 on D(2) dopamine receptor amounted to 1200 nM. For the same compound, a half-maximal effect in the experiment listed under Oryctolagus cuniculus (EC50) was put at 8 nM.
In the case of `CCCN(CCC)CCc1cccc2c1CC(=O)N2` [ROPINIROLE], at D(2) dopamine receptor, the 50% inhibitory concentration (IC50) was found to be 6810 nM.
With `CNCCc1ccc(O)c2nc(O)sc12`, the half-maximal effective concentration (EC50) in the experiment filed under Oryctolagus cuniculus stood at 6 nM.
On to `CCCN(CCC)CCc1c(Cl)cc(O)c2nc(O)sc12`, for which the response in the experiment listed under Oryctolagus cuniculus was half-maximal at 50 nM (EC50).
At D(2) dopamine receptor, `CCCN(CCC)CCc1ccc(O)c2c1C(=O)C(=O)N2` registered a 50% inhibitory concentration (IC50) of 560 nM. In addition, the EC50 result on D(1A) dopamine receptor [1] is “Not Active”; in the experiment listed under Oryctolagus cuniculus, 7 nM.
For `CCCN(CCC)CCc1cccc2nc(O)sc12`, the concentration for half-maximal inhibition (IC50) at D(2) dopamine receptor is 1000 nM. For the same compound, the half-maximal effective concentration (EC50) in the experiment listed under Oryctolagus cuniculus is 28 nM.
On D(2) dopamine receptor, `NCCc1cccc2nc(O)sc12` showed an IC50 above 10000 nM. Further, the values for the EC50 entry at D(1A) dopamine receptor [1] and in the experiment filed under Oryctolagus cuniculus were “Not Active” and 1000 nM, respectively.
Compound `CCCN(CCC)CCc1ccc(O)c2c1CC(=O)N2` [SKF-89124A] had an IC50 at D(2) dopamine receptor of 530 nM. Moreover, the EC50 on D(1A) dopamine receptor [2] turned out to be 20000 nM; in the experiment filed under Oryctolagus cuniculus, 1.8 nM.
The compound `CCCN(CCC)CCc1ccc(O)c2nc(O)sc12` had a concentration for half-maximal inhibition (IC50) on D(2) dopamine receptor of 49 nM. Besides, the EC50 in the experiment filed under Oryctolagus cuniculus is 0.028 nM.
As for `NCCc1ccc(O)c2c1CC(=O)N2`, the IC50 at D(2) dopamine receptor was determined as 4850 nM. For the same compound, the EC50 at D(1A) dopamine receptor [3] turned out to be 4650 nM. This compound also registered a K bind in experiment [4] of 700 nM.
`NCCc1ccc(O)c(O)c1` [DOPAMINE]: the concentration for a half-maximal effect (EC50) in the experiment filed under Oryctolagus cuniculus amounted to 76 nM.
In turn, `NCCc1ccc(O)c2nc(O)sc12` showed an IC50 on D(2) dopamine receptor of 2000 nM. Further, the 50% effective concentration (EC50) at D(1A) dopamine receptor [5] was 295 nM; in the experiment listed under Oryctolagus cuniculus, 30 nM. For the same compound, the K bind in experiment [6] came out at 9 nM.
For the compound `CCCN(CCC)CCc1ccc(O)c(O)c1`, the EC50 was determined as 12500 nM on D(1A) dopamine receptor [7] and 80 nM in the experiment listed under Oryctolagus cuniculus.
As for `Oc1ccc(C2CNCCc3c2cc(O)c(O)c3Cl)cc1` (configuration not stated) [FENOLDOPAM], the concentration giving a half-maximal response (EC50) in the experiment filed under Oryctolagus cuniculus came to 1200 nM. Moreover, the K bind in experiment [4] stood at 3 nM.

By IC50 is commonly meant the midpoint of a concentration-inhibition curve. In general, EC50 refers to the concentration needed to bring the measured effect to its halfway point. Lower therefore signals a more potent agent.

Values taken from ChEMBL document CHEMBL1123777 (J Med Chem, 1987).
